In ChEMBL document CHEMBL1795208 (J Med Chem, 2011):
pIC50: −log10 of the molar value. Calls of active or inactive are those of the source. The rule behind the calls is not given here.

Experiments:
[1] = Antiproliferative activity against human androgen-independent PC3MM2 cells after 72 hrs by MTS/PMS assay; format: functional, cell-based; settings: PC3MM2, 72 h
How it was run: (§1)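 Cells kept in Advanced DMEM/F12 (1:1) with non-essential amino acids, 2 mM L-glutamine, penicillin, streptomycin and 10% FBS at 37 °C, 5% CO2. Seeded at 2000/well, attached overnight. Compound added in DMSO across a concentration range (1% DMSO final) for 72 h. Viable cells read by MTS/PMS and normalized to 1% DMSO controls (100%). IC50 taken from separate triplicate experiments.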

MCF7 = test: Antiproliferative activity against human MCF7 cells expressing estrogen receptor after 72 hrs by MTS/PMS assay; format: functional, cell-based; settings: MCF7, 72 h; how it was run: as §1
[2] = biological target: T1, Heat shock protein HSP90 (Homo sapiens) (UniProt P07900+P08238); test: Inhibition of Hsp90 in human MCF7 cells assessed as Raf1 degradation after 24 hrs by Western blot analysis; format: cell-based
How it was run: (§2)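 MCF-7 cells grown as for proliferation and treated with compound at various concentrations, GDA, or DMSO vehicle (1% DMSO final) for 24 h. Lysed in RIPA with 1 mM PMSF, 2 mM orthovanadate and protease inhibitors on ice for 1 h, then clarified at 14000g. Protein measured by BCA. 20 µg run reducing, transferred to nitrocellulose and probed with specific antibodies.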

[3] = biological target: T1, Heat shock protein HSP90 (Homo sapiens); test: Inhibition of Hsp90 in human MCF7 cells assessed as Akt degradation after 24 hrs by Western blot analysis; format: cell-based; how it was run: as §2
SK-BR-3 [4] = test: Antiproliferative activity against human SKBR3 cells expressing HER2 after 72 hrs by MTS/PMS assay; format: functional, cell-based; settings: SK-BR-3, 72 h; how it was run: as §1
[5] = biological target: T1, Heat shock protein HSP90 (Homo sapiens); test: Inhibition of Hsp90 in human MCF7 cells assessed as Her2 degradation at IC50 concentration after 24 hrs by Western blot analysis; format: cell-based
[6] = biological target: T1, Heat shock protein HSP90 (Homo sapiens); test: Inhibition of Hsp90 in human MCF7 cells assessed as Raf1 degradation at IC50 concentration after 24 hrs by Western blot analysis; format: cell-based
[7] = biological target: T1, Heat shock protein HSP90 (Homo sapiens); test: Inhibition of Hsp90 in human MCF7 cells assessed as Her2 degradation after 24 hrs by Western blot analysis; format: cell-based; how it was run: as §2
[8] = biological target: T1, Heat shock protein HSP90 (Homo sapiens); test: Inhibition of Hsp90 in human MCF7 cells assessed as Akt degradation at IC50 concentration after 24 hrs by Western blot analysis; format: cell-based
SK-BR-3 [9] = test: Ratio of novobiocin IC50 to compound IC50 for human SKBR3 cells expressing HER2; format: functional
SK-MEL-28 = test: Antiproliferative activity against human SK-MEL-28 cells after 72 hrs by MTS/PMS assay; format: functional, cell-based; settings: SK-MEL-28, 72 h; how it was run: as §1
[10] = Antiproliferative activity against human JMAR cells after 72 hrs by MTS/PMS assay; format: functional, cell-based; how it was run: as §1
[11] = Antiproliferative activity against human androgen-dependent LNCaP-LN3 cells after 72 hrs by MTS/PMS assay; format: functional, cell-based; settings: LNCaP-LN3, 72 h; how it was run: as §1
B16-F10 = test: Antiproliferative activity against mouse B16F10 cells after 72 hrs by MTS/PMS assay; format: functional, cell-based; settings: B16-F10, 72 h; how it was run: as §1
[12] = Antiproliferative activity against human MDA1986 cells after 72 hrs by MTS/PMS assay; format: functional, cell-based; settings: MDA1986, 72 h; how it was run: as §1

Compound	pIC50 (MCF7)	inhibition [2]	inhibition [3]	pIC50 (SK-BR-3 [4])	inhibition [5]	inhibition [6]	inhibition [7]	inhibition [8]	pIC50 (SK-MEL-28)	pIC50 (B16-F10)	pIC50 [1]	Ratio IC50 (SK-BR-3 [9])	pIC50 [10]	pIC50 [11]	pIC50 [12]
COc1cc2cc(NC(=O)c3ccc(O)c(CC=C(C)C)c3)c(=O)oc2c(C)c1OC1CCN(C)CC1	6.27	Dose-dependent effect	Dose-dependent effect	6.38	Active	Active	Dose-dependent effect	Active	–	–	5.65	–	–	–	–
COc1cccc(-c2cc(C(=O)Nc3cc4cc(OC)c(O[C@@H]5OC[C@@H]6OC(=O)O[C@H]56)c(C)c4oc3=O)ccc2OC)c1	–	–	–	–	–	–	–	–	–	–	–	500	–	–	–
COc1cccc(-c2cc(C(=O)Nc3cc4ccc(O[C@H]5OCC[C@@H](O)[C@H]5O)c(OC)c4oc3=O)ccc2OC)c1	4.96	–	–	4.95	–	–	–	–	–	–	–	500	–	–	–
COc1cccc(-c2cc(C(=O)Nc3cc4ccc(OC5CCCN(C(C)=O)C5)c(C)c4oc3=O)ccc2OC)c1 (stereo unspecified)	< 4.30	–	–	< 4.30	–	–	–	–	4.68	4.91	5.47	–	4.82	5.91	4.65
COc1cccc(-c2cc(C(=O)Nc3cc4cc(OC)c(OC5CNC[C@@H](O)[C@H]5O)c(C)c4oc3=O)ccc2OC)c1 (stereo partly specified)	5.48	–	–	5.44	–	–	–	–	4.86	5.30	5.16	–	4.94	5.02	4.86
COc1cccc(-c2cc(C(=O)Nc3cc4cc(OC)c(OC5CCCN(C)C5)c(C)c4oc3=O)ccc2OC)c1 (stereo unspecified)	5.85	–	–	5.83	–	–	–	–	5.23	5.57	5.16	–	4.72	4.98	4.88
COc1cccc(-c2cc(C(=O)Nc3cc4ccc(O[C@@H]5C[C@H](O)CO5)c(C)c4oc3=O)ccc2OC)c1	< 4.00	–	–	< 4.00	–	–	–	–	4.91	5.03	4.57	–	5.21	5.30	4.73
COc1cccc(-c2cc(C(=O)Nc3cc4cc(OC)c(OC5CCNCC5)c(C)c4oc3=O)ccc2OC)c1	5.55	–	–	5.92	–	–	–	–	5.24	5.74	5.40	–	4.96	5.28	4.84
COc1cccc(-c2cc(C(=O)Nc3cc4cc(OC)c(OC5CCCNC5)c(C)c4oc3=O)ccc2OC)c1 (stereo unspecified)	5.54	–	–	5.64	–	–	–	–	5.14	5.74	5.59	–	5.24	5.44	5.19
COc1cc2cc(NC(=O)c3ccc(OC(C)=O)c(CC=C(C)C)c3)c(=O)oc2c(C)c1OCCCN(C)C	6.15	Dose-dependent effect	Dose-dependent effect	6.44	Active	Active	Dose-dependent effect	Active	–	–	5.84	–	–	–	–
COc1cccc(-c2cc(C(=O)Nc3cc4ccc(OC5CCN(C)CC5)c(OC)c4oc3=O)ccc2OC)c1	5.86	–	–	6.01	–	–	–	–	5.21	6.39	5.43	–	4.88	5.32	4.88
COc1cc2cc(NC(=O)c3cc4ccccc4[nH]3)c(=O)oc2c(C)c1OC1CCN(C)CC1	6.28	–	–	6.96	–	–	–	–	5.83	5.92	6.06	–	5.91	5.83	5.85
COc1cccc(-c2cc(C(=O)Nc3cc4ccc(OCCN(C)C)c(C)c4oc3=O)ccc2OC)c1	5.84	–	–	5.99	–	–	–	–	4.83	4.80	5.38	–	4.74	5.18	4.76
COc1cccc(-c2cc(C(=O)Nc3cc4ccc(OC5CCCN(C)C5)c(C)c4oc3=O)ccc2OC)c1 (stereo unspecified)	5.30	–	–	5.69	–	–	–	–	5.21	5.59	5.37	–	4.90	5.91	5.35
COc1cccc(-c2cc(C(=O)Nc3cc4ccc(O[C@@H]5O[C@H](CO)C[C@@H](O)[C@H]5O)c(C)c4oc3=O)ccc2OC)c1	4.96	–	–	5.02	–	–	–	–	4.97	5.02	5.34	–	5.24	5.49	5.24
CNCCOc1ccc2cc(NC(=O)c3ccc(OC)c(-c4cccc(OC)c4)c3)c(=O)oc2c1C	5.01	–	–	5.27	–	–	–	–	4.59	4.43	4.85	–	4.45	< 4.00	4.66

Now from value to compound, other results behind:

pIC50 (MCF7)	inhibition [2]	inhibition [3]	pIC50 (SK-BR-3 [4])	inhibition [5]	inhibition [6]	inhibition [7]	inhibition [8]	pIC50 (SK-MEL-28)	pIC50 (B16-F10)	Compound	pIC50 [1]	Ratio IC50 (SK-BR-3 [9])	pIC50 [10]	pIC50 [11]	pIC50 [12]
5.78	–	–	5.47	–	–	–	–	5.83	5.19	COc1cccc(-c2cc(C(=O)Nc3cc4ccc(OC5C=CCN(C)C5)c(OC)c4oc3=O)ccc2OC)c1 (stereo unspecified)	6.01	–	5.71	6.44	5.63
< 4.00	–	–	< 4.00	–	–	–	–	5.46	4.80	COc1cccc(-c2cc(C(=O)Nc3cc4ccc(OC5CC(C)(C)C[C@@H](O)[C@H]5O)c(C)c4oc3=O)ccc2OC)c1 (stereo partly specified)	5.60	–	5.07	5.91	4.73
5.76	–	–	5.79	–	–	–	–	5.27	5.53	COc1cccc(-c2cc(C(=O)Nc3cc4ccc(OC5C=CCNC5)c(C)c4oc3=O)ccc2OC)c1 (stereo unspecified)	5.36	–	5.47	5.37	5.18
< 4.00	–	–	< 4.00	–	–	–	–	4.94	5.60	COc1cccc(-c2cc(C(=O)Nc3cc4ccc(OC5CC(C)C[C@@H](O)[C@H]5O)c(C)c4oc3=O)ccc2OC)c1 (stereo partly specified)	5.39	–	5.56	5.94	5.17
5.86	–	–	5.85	–	–	–	–	5.15	5.82	COc1cccc(-c2cc(C(=O)Nc3cc4ccc(OC5CCCN(C)C5)c(OC)c4oc3=O)ccc2OC)c1 (stereo unspecified)	5.67	–	5.12	5.75	4.94
5.70	–	–	5.56	–	–	–	–	5.24	5.55	COc1cccc(-c2cc(C(=O)Nc3cc4cc(OC)c(OC5CN(C)C[C@@H](O)[C@H]5O)c(C)c4oc3=O)ccc2OC)c1 (stereo partly specified)	5.38	–	4.61	5.33	4.89
< 4.00	–	–	< 4.00	–	–	–	–	5.83	6.00	COc1cccc(-c2cc(C(=O)Nc3cc4ccc(O[C@@H]5OCCC[C@H]5O)c(C)c4oc3=O)ccc2OC)c1	5.00	–	4.79	5.43	6.09
< 4.00	–	–	< 4.00	–	–	–	–	5.53	4.85	COc1cccc(-c2cc(C(=O)Nc3cc4ccc(OC5CCC[C@@H](O)[C@H]5O)c(C)c4oc3=O)ccc2OC)c1 (stereo partly specified)	5.39	–	4.86	5.80	4.75
5.84	–	–	5.51	–	–	–	–	5.26	5.47	COc1cccc(-c2cc(C(=O)Nc3cc4ccc(OC5C=CCNC5)c(OC)c4oc3=O)ccc2OC)c1 (stereo unspecified)	5.31	–	5.17	5.19	5.22
5.77	–	–	5.92	–	–	–	–	5.27	5.54	COc1cccc(-c2cc(C(=O)Nc3cc4cc(OC)c(OC5C=CCNC5)c(C)c4oc3=O)ccc2OC)c1 (stereo unspecified)	5.45	–	4.94	5.27	5.23
5.49	–	–	5.75	–	–	–	–	4.78	5.67	COc1cccc(-c2cc(C(=O)Nc3cc4ccc(OC5CCNCC5)c(OC)c4oc3=O)ccc2OC)c1	5.07	–	4.90	4.96	4.96
